Laboratory results from ChEMBL document CHEMBL1151705, “Novel azalides derived from 16-membered macrolides. Part II: Isolation of the linear 9-formylcarboxylic acid and its sequential macrocyclization with an amino alcohol or an azidoamine” (2008).
≈ marks a conversion by molar mass, not a printed value.

Assays:
Assay type in all cases: functional
Streptococcus pneumoniae [1] = assay: Antimicrobial activity against drug-susceptible Streptococcus pneumoniae DP1 Type1 after 20 hrs by agar dilution method; details: Streptococcus pneumoniae, 20 h; read-out: MIC
Method in brief: (§1)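 Streptococci, H. influenzae and M. catarrhalis were precultured on blood agar plates. Suspensions of about 10⁶ CFU/ml were inoculated onto sensitivity disk agar supplemented with 5% horse blood and incubated at 37 °C for 20 h. MIC was read as the lowest drug concentration with no visible growth.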

Haemophilus influenzae [2] = assay: Antimicrobial activity against drug-susceptible Haemophilus influenzae 1 after 20 hrs by agar dilution method; details: Haemophilus influenzae, 20 h; read-out: MIC; method in brief: as §1
Staphylococcus aureus [3] = assay: Antimicrobial activity against drug-susceptible Staphylococcus aureus 2 after 20 hrs by agar dilution method; details: Staphylococcus aureus, 20 h; read-out: MIC
Method in brief: (§2)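 Agar dilution MIC. S. aureus seed culture was grown in sensitivity test broth. Cell suspension (about 10⁶ CFU/ml) was inoculated onto sensitivity disk agar with 5% horse blood and incubated at 37 °C for 20 h. MIC was the lowest drug concentration that prevented visible growth.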

Staphylococcus aureus [4] = assay: Antimicrobial activity against Staphylococcus aureus 6 expressing inducible ermB after 20 hrs by agar dilution method; method in brief: as §2
Streptococcus pyogenes [5] = assay: Antimicrobial activity against Streptococcus pyogenes 3 expressing mefA after 20 hrs by agar dilution method; method in brief: as §1
Haemophilus influenzae [6] = assay: Antimicrobial activity against drug-susceptible Haemophilus influenzae 3 after 20 hrs by agar dilution method; details: Haemophilus influenzae, 20 h; read-out: MIC; method in brief: as §1
Haemophilus influenzae [7] = assay: Antimicrobial activity against drug-susceptible Haemophilus influenzae 2 after 20 hrs by agar dilution method; details: Haemophilus influenzae, 20 h; read-out: MIC; method in brief: as §1
Moraxella catarrhalis [8] = assay: Antimicrobial activity against drug-susceptible Moraxella catarrhalis 1 after 20 hrs by agar dilution method; details: Moraxella catarrhalis, 20 h; read-out: MIC; method in brief: as §1
Streptococcus pneumoniae [9] = assay: Antimicrobial activity against Streptococcus pneumoniae 6 constitutively expressing ermB after 20 hrs by agar dilution method; details: Streptococcus pneumoniae, 20 h; read-out: MIC; method in brief: as §1
Streptococcus pneumoniae [10] = assay: Antimicrobial activity against Streptococcus pneumoniae 7 expressing inducible ermB after 20 hrs by agar dilution method; method in brief: as §1
Streptococcus pneumoniae [11] = assay: Antimicrobial activity against drug-susceptible Streptococcus pneumoniae 3 after 20 hrs by agar dilution method; details: Streptococcus pneumoniae, 20 h; read-out: MIC; method in brief: as §1
Streptococcus pneumoniae [12] = assay: Antimicrobial activity against drug-susceptible Streptococcus pneumoniae 2 after 20 hrs by agar dilution method; details: Streptococcus pneumoniae, 20 h; read-out: MIC; method in brief: as §1
Haemophilus influenzae [13] = assay: Antimicrobial activity against drug-susceptible Haemophilus influenzae 4 after 20 hrs by agar dilution method; method in brief: as §1
Streptococcus pneumoniae [14] = assay: Antimicrobial activity against Streptococcus pneumoniae 9 expressing mefA after 20 hrs by agar dilution method; method in brief: as §1
Streptococcus pneumoniae [15] = assay: Antimicrobial activity against Streptococcus pneumoniae 8 expressing inducible ermB after 20 hrs by agar dilution method; method in brief: as §1
Staphylococcus aureus [16] = assay: Antimicrobial activity against Staphylococcus aureus 4 constitutively expressing ermA after 20 hrs by agar dilution method; method in brief: as §2
Moraxella catarrhalis [17] = assay: Antimicrobial activity against drug-susceptible Moraxella catarrhalis 2 after 20 hrs by agar dilution method; details: Moraxella catarrhalis, 20 h; read-out: MIC; method in brief: as §1
Staphylococcus aureus [18] = assay: Antimicrobial activity against Staphylococcus aureus 5 expressing inducible ermB after 20 hrs by agar dilution method; details: Staphylococcus aureus, 20 h; read-out: MIC; method in brief: as §2
Streptococcus pneumoniae [19] = assay: Antimicrobial activity against Streptococcus pneumoniae 4 constitutively expressing ermB after 20 hrs by agar dilution method; details: Streptococcus pneumoniae, 20 h; read-out: MIC; method in brief: as §1
Streptococcus pneumoniae [20] = assay: Antimicrobial activity against Streptococcus pneumoniae 10 expressing mefA after 20 hrs by agar dilution method; method in brief: as §1
Streptococcus pneumoniae [21] = assay: Antimicrobial activity against Streptococcus pneumoniae 5 constitutively expressing ermB/mefA after 20 hrs by agar dilution method; details: Streptococcus pneumoniae, 20 h; read-out: MIC; method in brief: as §1
Streptococcus pyogenes [22] = assay: Antimicrobial activity against Streptococcus pyogenes 2 constitutively expressing ermB after 20 hrs by agar dilution method; method in brief: as §1
Staphylococcus aureus [23] = assay: Antimicrobial activity against drug-susceptible Staphylococcus aureus 3 after 20 hrs by agar dilution method; details: Staphylococcus aureus, 20 h; read-out: MIC; method in brief: as §2
Staphylococcus aureus [24] = assay: Antimicrobial activity against drug-susceptible Staphylococcus aureus 209P JC-1 after 20 hrs by agar dilution method; details: Staphylococcus aureus, 209P, 20 h; read-out: MIC; method in brief: as §2
Streptococcus pyogenes [25] = assay: Antimicrobial activity against drug-susceptible Streptococcus pyogenes 1 after 20 hrs by agar dilution method; method in brief: as §1
[26] = Streptococcus pyogenes, 20 h, read-out: MIC
[27] = Streptococcus pneumoniae, 20 h, read-out: MIC
[28] = Haemophilus influenzae, 20 h, read-out: MIC

MIC (Streptococcus pneumoniae [1])	MIC (Haemophilus influenzae [2])	MIC (Staphylococcus aureus [3])	MIC (Staphylococcus aureus [4])	MIC (Streptococcus pyogenes [5]; [26])	MIC (Haemophilus influenzae [6])	MIC (Haemophilus influenzae [7])	MIC (Moraxella catarrhalis [8])	MIC (Streptococcus pneumoniae [9])	MIC (Streptococcus pneumoniae [10]; [27])	MIC (Streptococcus pneumoniae [11])	MIC (Streptococcus pneumoniae [12])	MIC (Staphylococcus aureus [16])	MIC (Moraxella catarrhalis [17])	MIC (Staphylococcus aureus [18])	MIC (Streptococcus pneumoniae [19])	MIC (Streptococcus pneumoniae [21])	MIC (Streptococcus pyogenes [22])	MIC (Staphylococcus aureus [23])	MIC (Staphylococcus aureus [24])	SMILES	further results
< 0.008 µg/mL	32 µg/mL (≈ 32.4 µM)	0.25 µg/mL (≈ 0.253 µM)	0.25 µg/mL (≈ 0.253 µM)	0.13 µg/mL (≈ 0.132 µM)	8 µg/mL (≈ 8.1 µM)	2 µg/mL (≈ 2.02 µM)	1 µg/mL (≈ 1.01 µM)	128 µg/mL (≈ 130 µM)	4 µg/mL (≈ 4.05 µM)	< 0.008 µg/mL	0.015 µg/mL (≈ 0.0152 µM)	> 128 µg/mL	1 µg/mL (≈ 1.01 µM)	0.13 µg/mL (≈ 0.132 µM)	128 µg/mL (≈ 130 µM)	128 µg/mL (≈ 130 µM)	> 128 µg/mL	0.13 µg/mL (≈ 0.132 µM)	0.13 µg/mL (≈ 0.132 µM)	CCOC(=O)[C@H]1[C@H](C)O[C@@H](O[C@H]2[C@H](N(C)C)[C@@H](O)[C@H](O[C@H]3[C@@H](CC=O)C[C@@H](C)[C@@H](O)CN(C)CCC[C@H](CCCc4cnc5ccccc5c4)OC(=O)C[C@@H](OC(=O)CC)[C@@H]3OC)O[C@@H]2C)C[C@@]1(C)O	MIC (Haemophilus influenzae [13]; [28]): 8 µg/mL (≈ 8.1 µM); MIC (Streptococcus pneumoniae [14]; [27]): 0.015 µg/mL (≈ 0.0152 µM); MIC (Streptococcus pneumoniae [15]; [27]): 4 µg/mL (≈ 4.05 µM); MIC (Streptococcus pneumoniae [20]; [27]): 0.015 µg/mL (≈ 0.0152 µM); MIC (Streptococcus pyogenes [25]; [26]): 0.015 µg/mL (≈ 0.0152 µM)
0.13 µg/mL (≈ 0.132 µM)	64 µg/mL (≈ 64.9 µM)	1 µg/mL (≈ 1.01 µM)	0.5 µg/mL (≈ 0.507 µM)	0.5 µg/mL (≈ 0.507 µM)	16 µg/mL (≈ 16.2 µM)	8 µg/mL (≈ 8.11 µM)	2 µg/mL (≈ 2.03 µM)	> 128 µg/mL	32 µg/mL (≈ 32.4 µM)	0.06 µg/mL (≈ 0.0608 µM)	0.13 µg/mL (≈ 0.132 µM)	> 128 µg/mL	4 µg/mL (≈ 4.06 µM)	0.25 µg/mL (≈ 0.253 µM)	> 128 µg/mL	> 128 µg/mL	> 128 µg/mL	0.25 µg/mL (≈ 0.253 µM)	0.5 µg/mL (≈ 0.507 µM)	CCOC(=O)[C@H]1[C@H](C)O[C@@H](O[C@H]2[C@H](N(C)C)[C@@H](O)[C@H](O[C@H]3[C@@H](CC=O)C[C@@H](C)[C@@H](O)CN(C)CCC[C@@H](C/C=C/c4ccnc5ccccc45)OC(=O)C[C@@H](OC(=O)CC)[C@@H]3OC)O[C@@H]2C)C[C@@]1(C)O	MIC (Haemophilus influenzae [13]; [28]): 16 µg/mL (≈ 16.2 µM); MIC (Streptococcus pneumoniae [14]; [27]): 0.13 µg/mL (≈ 0.132 µM); MIC (Streptococcus pneumoniae [15]; [27]): 32 µg/mL (≈ 32.4 µM); MIC (Streptococcus pneumoniae [20]; [27]): 0.13 µg/mL (≈ 0.132 µM); MIC (Streptococcus pyogenes [25]; [26]): 0.25 µg/mL (≈ 0.253 µM)
< 0.008 µg/mL	32 µg/mL (≈ 32.4 µM)	0.25 µg/mL (≈ 0.253 µM)	0.25 µg/mL (≈ 0.253 µM)		8 µg/mL (≈ 8.11 µM)	2 µg/mL (≈ 2.03 µM)	1 µg/mL (≈ 1.01 µM)	128 µg/mL (≈ 130 µM)		0.015 µg/mL (≈ 0.0152 µM)	0.03 µg/mL (≈ 0.0304 µM)	> 128 µg/mL	1 µg/mL (≈ 1.01 µM)	0.13 µg/mL (≈ 0.132 µM)	128 µg/mL (≈ 130 µM)	128 µg/mL (≈ 130 µM)	> 128 µg/mL	0.13 µg/mL (≈ 0.132 µM)	0.13 µg/mL (≈ 0.132 µM)	CCOC(=O)[C@H]1[C@H](C)O[C@@H](O[C@H]2[C@H](N(C)C)[C@@H](O)[C@H](O[C@H]3[C@@H](CC=O)C[C@@H](C)[C@@H](O)CN(C)CC(/C=C/Cc4cnc5ccccc5c4)CCOC(=O)C[C@@H](OC(=O)CC)[C@@H]3OC)O[C@@H]2C)C[C@@]1(C)O (stereo in doubt; form 1)	MIC (Streptococcus pyogenes [5]): 0.13 µg/mL (≈ 0.132 µM); MIC (Streptococcus pneumoniae [10]): 1 µg/mL (≈ 1.01 µM); MIC (Haemophilus influenzae [13]): 4 µg/mL (≈ 4.06 µM); MIC (Streptococcus pneumoniae [14]): 0.015 µg/mL (≈ 0.0152 µM); MIC (Streptococcus pneumoniae [15]): 1 µg/mL (≈ 1.01 µM); MIC (Streptococcus pneumoniae [20]): 0.015 µg/mL (≈ 0.0152 µM); MIC (Streptococcus pyogenes [25]): 0.03 µg/mL (≈ 0.0304 µM)
